From ChEMBL document CHEMBL2380245, “Synthesis and evaluation of 2,3-dinorprostaglandins: Dinor-PGD1 and 13-epi-dinor-PGD1 are peroxisome proliferator-activated receptor α/γ dual agonists” (Bioorg Med Chem Lett, 2013)
Activity calls are given as the source filed them.

Columns and labels:
Type in all cases: cell-based
[1] = target: T1, Peroxisome proliferator-activated receptor delta (Homo sapiens) (UniProt Q03181); assay: Agonist activity at PPARdelta (unknown origin) transfected in HEK293 cells at 10 uM by luciferase reporter gene assay
T1 sequence (whole entry): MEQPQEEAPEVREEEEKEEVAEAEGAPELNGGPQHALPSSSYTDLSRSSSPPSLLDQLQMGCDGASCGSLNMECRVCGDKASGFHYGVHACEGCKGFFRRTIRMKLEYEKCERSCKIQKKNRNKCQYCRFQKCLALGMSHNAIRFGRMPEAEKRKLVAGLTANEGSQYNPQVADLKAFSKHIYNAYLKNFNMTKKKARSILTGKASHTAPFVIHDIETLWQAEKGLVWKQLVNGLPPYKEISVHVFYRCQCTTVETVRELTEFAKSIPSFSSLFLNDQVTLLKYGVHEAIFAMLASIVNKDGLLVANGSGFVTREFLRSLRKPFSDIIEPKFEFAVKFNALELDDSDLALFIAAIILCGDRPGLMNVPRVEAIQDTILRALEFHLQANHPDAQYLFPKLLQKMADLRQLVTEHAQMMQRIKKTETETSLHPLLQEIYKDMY

[2] = target: T2, Peroxisome proliferator-activated receptor gamma (Homo sapiens) (UniProt P37231); assay: Agonist activity at PPARgamma (unknown origin) transfected in HEK293 cells at 10 uM by luciferase reporter gene assay
T2 sequence (whole entry): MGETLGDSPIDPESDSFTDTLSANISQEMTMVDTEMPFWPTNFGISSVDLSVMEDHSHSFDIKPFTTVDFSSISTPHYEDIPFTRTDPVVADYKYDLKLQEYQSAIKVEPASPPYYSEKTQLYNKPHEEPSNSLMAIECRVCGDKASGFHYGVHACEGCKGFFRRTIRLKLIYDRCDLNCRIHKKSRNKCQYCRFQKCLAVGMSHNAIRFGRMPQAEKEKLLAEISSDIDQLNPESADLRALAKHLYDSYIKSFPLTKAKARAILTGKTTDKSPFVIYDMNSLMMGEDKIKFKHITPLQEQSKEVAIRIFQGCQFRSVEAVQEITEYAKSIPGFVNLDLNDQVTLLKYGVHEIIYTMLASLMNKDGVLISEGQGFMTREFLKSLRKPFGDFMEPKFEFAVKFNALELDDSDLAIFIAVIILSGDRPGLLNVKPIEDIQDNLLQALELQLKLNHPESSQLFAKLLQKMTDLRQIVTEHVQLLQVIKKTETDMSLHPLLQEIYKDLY
Outline: (§1)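 Luciferase PPAR reporter assay in transfected HEK293 cells, run following a previously reported protocol. Each receptor was tested alongside a subtype-selective reference agonist as control: PPARα at 10 µM, PPARδ at 100 nM and PPARγ at 10 µM.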

[3] = target: T3, Peroxisome proliferator-activated receptor alpha (Homo sapiens) (UniProt Q07869); assay: Agonist activity at PPARalpha (unknown origin) transfected in HEK293 cells at 10 uM by luciferase reporter gene assay; outline: as §1
T3 sequence (whole entry): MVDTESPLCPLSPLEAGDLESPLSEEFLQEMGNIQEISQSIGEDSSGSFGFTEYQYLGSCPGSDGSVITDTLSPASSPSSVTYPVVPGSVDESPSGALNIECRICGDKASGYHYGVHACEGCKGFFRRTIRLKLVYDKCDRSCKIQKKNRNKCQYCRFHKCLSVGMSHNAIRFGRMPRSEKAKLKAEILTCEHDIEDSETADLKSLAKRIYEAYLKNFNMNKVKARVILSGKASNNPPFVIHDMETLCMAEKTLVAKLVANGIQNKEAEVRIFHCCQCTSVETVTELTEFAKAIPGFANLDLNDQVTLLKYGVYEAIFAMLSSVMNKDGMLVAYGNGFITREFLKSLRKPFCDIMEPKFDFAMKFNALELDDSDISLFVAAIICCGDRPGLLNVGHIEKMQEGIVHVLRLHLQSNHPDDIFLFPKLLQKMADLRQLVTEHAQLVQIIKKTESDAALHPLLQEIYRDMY

[4] = target: T3, Peroxisome proliferator-activated receptor alpha (Homo sapiens); assay: Agonist activity at PPARalpha (unknown origin) transfected in HEK293 cells at 1 to 30 uM by luciferase reporter gene assay
[5] = target: T2, Peroxisome proliferator-activated receptor gamma (Homo sapiens); assay: Agonist activity at PPARgamma (unknown origin) transfected in HEK293 cells at 1 to 30 uM by luciferase reporter gene assay

Measured: Activity

CC1(COc2ccc(CC3SC(=O)NC3=O)cc2)CCCCC1 (stereo not given)
active: [1] | [2] | [3]

CCCCC[C@H](O)/C=C/[C@H]1C(=O)C[C@H](O)[C@@H]1C/C=C\CCCC(=O)O
active: all assays above

CC(C)(Oc1ccc(C(=O)c2ccc(Cl)cc2)cc1)C(=O)O
active: [1] | [2] | [3]

CCCCC[C@@H](O)/C=C/[C@H]1C(=O)C[C@H](O)[C@@H]1CCCCC(=O)O
active: [4] | [5] | [3]

CCCCC[C@H](O)/C=C/[C@H]1C(=O)C[C@H](O)[C@@H]1CCCCC(=O)O
active: [4] | [5] | [3]

CCCCC/C=C/C=C1/C(=O)C=C[C@@H]1CCCCC(=O)O
active: [1] | [2] | [3]
